Experimental data: ChEMBL document CHEMBL1128517, “Unusual single-stranded polyribonucleotides as potent anti-HIV agents” (J Med Chem, 1995)

Tests used:
Homo sapiens [1] = organism: Homo sapiens; test: Inhibitory activity against the HIV-1-induced cytopathic effect in Macrophage; type: functional, organism-based
How it was run: (§1)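 Fresh human peripheral blood lymphocytes and macrophages were isolated by Ficoll-Hypaque centrifugation. They were infected with clinical HIV-1 isolates cultured from patient peripheral blood lymphocytes, then treated with the polymers. Inhibition of HIV replication was reported as IC50.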

CEM-SS [2] = test: Inhibitory activity against the HIV-1-induced cytopathic effect in CEM-SS cell line; type: functional, cell-based; conditions: Homo sapiens
How it was run: (§2)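 XTT cytoprotection assay. CEM-SS cells were seeded at 5×10^3 per well and infected at a multiplicity that gave complete killing of virus control wells by day 6. Isolates were pretitered to equivalent infection. Serial half-log dilutions of compound were tested in triplicate. After 6 days at 37 °C, XTT (1 mg/mL) with phenazine methosulfate (6.12 µg/mL) was added for 4 h and read at 450 nm. Concentrations in µM were based on estimated number-average molecular weights.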

CEM-SS [3] = test: Inhibitory activity against the cytopathic effect of HIV-2 A17 (pyridinone-res) strain in CEM-SS cells; type: functional, cell-based; conditions: Homo sapiens; how it was run: as §2
CEM-SS [4] = test: Inhibitory activity against the cytopathic effect of HIV-2 MS strain in CEM-SS cells; type: functional, cell-based; conditions: Homo sapiens; how it was run: as §2
CEM-SS [5] = test: Inhibitory activity against the cytopathic effect of HIV-2 G910-6(AZT-res) strain in CEM-SS cells; type: functional, cell-based; conditions: Homo sapiens; how it was run: as §2
CEM-SS [6] = test: Inhibitory activity against the cytopathic effect of HIV-1 LAV strain in CEM-SS cells; type: functional, cell-based; conditions: Homo sapiens; how it was run: as §2
Homo sapiens [7] = organism: Homo sapiens; test: Inhibitory activity against the HIV-1-induced cytopathic effect in fresh human peripheral blood lymphocytes; type: functional, organism-based; how it was run: as §1
CEM-SS [8] = test: Inhibitory activity against the cytopathic effect of HIV-1 IIIB strain in CEM-SS cells; type: functional, cell-based; conditions: Homo sapiens; how it was run: as §2
CEM-SS [9] = test: Inhibitory activity against the cytopathic effect of HIV-1 RFstrain in CEM-SS cells; type: functional, cell-based; conditions: Homo sapiens; how it was run: as §2
CEM-SS [10] = test: Inhibitory activity against the cytopathic effect of HIV-2 ROD strain in CEM-SS cells; type: functional, cell-based; conditions: Homo sapiens; how it was run: as §2
MT2 = test: Inhibitory activity against the HIV-1-induced cytopathic effect in MT-2 cell line; type: functional, cell-based; conditions: Homo sapiens
Homo sapiens [11] = organism: Homo sapiens; test: Inhibitory activity against the HIV-1-induced cytopathic effect in human peripheral blood lymphocytes; type: functional, organism-based; how it was run: as §1

IC50 (Homo sapiens [1]) [nM] | IC50 (CEM-SS [2]) [nM] | IC50 (CEM-SS [3]) [nM] | IC50 (CEM-SS [4]) [nM] | IC50 (CEM-SS [5]) [nM] | IC50 (CEM-SS [6]) [nM] | IC50 (CEM-SS [8]) [nM] | IC50 (CEM-SS [9]) [nM] | IC50 (CEM-SS [10]) [nM] | IC50 (MT2) [nM] | IC50 (Homo sapiens [11]) [nM] | Compound | IC50 (Homo sapiens [7]) [nM]
2 | 10 | 80 | 30 | 20 | 30 | 10 | 50 | 30 | 160 | 30 | Cn1c(N)nc2c(ncn2[C@@H]2O[C@H](CO)[C@@H](OP(=O)(O)O)[C@H]2O)c1=S | –
150 | 80 | 600 | 140 | 100 | 40 | 80 | 170 | 250 | 800 | – | Cn1cnc2c(ncn2C2O[C@H](COP(=O)(O)O)[C@@H](O)[C@H]2O)c1=S (stereo partly drawn) | 30

Compound | IC50 (Homo sapiens [1]) [nM] | IC50 (CEM-SS [2]) [nM] | IC50 (CEM-SS [3]) [nM] | IC50 (CEM-SS [4]) [nM] | IC50 (CEM-SS [5]) [nM] | IC50 (CEM-SS [6]) [nM] | IC50 (CEM-SS [8]) [nM] | IC50 (CEM-SS [9]) [nM] | IC50 (CEM-SS [10]) [nM] | IC50 (MT2) [nM] | IC50 (Homo sapiens [11]) [nM] | IC50 (Homo sapiens [7]) [nM]
Cc1cn([C@H]2C[C@H](N=[N+]=[N-])[C@@H](CO)O2)c(=O)[nH]c1=O [ZIDOVUDINE] | 400 | 2 | 5 | 30 | > 1000 | 4 | 2 | 30 | 5 | 6 | – | 20
